In ChEMBL document CHEMBL2046419, “Antibacterial anthraquinone derivatives from a sea anemone-derived fungus Nigrospora sp” (J Nat Prod, 2012):
Converted amounts (≈) assume the structure as drawn.

tested on: Bacillus subtilis; assay: Antibacterial activity against Bacillus subtilis ATCC 6633 after 24 hrs by serial dilution technique; assay type: functional; conditions: ATCC 6633, 24 h

SMILES	MIC
COc1cc(O)c2c(c1O)C(=O)C1=C(C[C@@H](O)[C@@](C)(O)C1)C2=O	3.12 µM (≈ 0.999 µg/mL)
COC1=CC(=O)c2c(cc3c(c2O)C[C@@H](O)[C@@](C)(O)C3)C1=O [NIGROSPORIN B]	0.312 µM (≈ 0.0949 µg/mL)
COc1cc(OC(C)=O)c2c(c1O)C(=O)c1cc(C)c(O)cc1C2=O	> 200 µM
COc1cc(OC(C)=O)c2c(c1OC(C)=O)C(=O)c1cc(C)c(O)cc1C2=O	5 µM (≈ 1.92 µg/mL)
COc1cc(O)c2c(c1OC(C)=O)C(=O)c1cc(C)c(O)cc1C2=O	> 200 µM

tested on: Bacillus cereus; assay: Antibacterial activity against Bacillus cereus ACCC 11077 after 24 hrs by serial dilution technique; assay type: functional; conditions: ACCC 11077, 24 h

SMILES	MIC
COc1cc(O)c2c(c1O)C(=O)C1=C(C[C@@H](O)[C@@](C)(O)C1)C2=O	3.12 µM (≈ 0.999 µg/mL)
COC1=CC(=O)c2c(cc3c(c2O)C[C@@H](O)[C@@](C)(O)C3)C1=O [NIGROSPORIN B]	0.312 µM (≈ 0.0949 µg/mL)
COc1cc(OC(C)=O)c2c(c1O)C(=O)c1cc(C)c(O)cc1C2=O	> 200 µM
COc1cc(OC(C)=O)c2c(c1OC(C)=O)C(=O)c1cc(C)c(O)cc1C2=O	37.5 µM (≈ 14.4 µg/mL)
COc1cc(O)c2c(c1OC(C)=O)C(=O)c1cc(C)c(O)cc1C2=O	> 200 µM

tested on: Micrococcus luteus; assay: Antibacterial activity against Micrococcus luteus ATCC 49732 after 24 hrs by serial dilution technique; assay type: functional; conditions: ATCC 49732, 24 h

SMILES	MIC
COc1cc(O)c2c(c1O)C(=O)C1=C(C[C@@H](O)[C@@](C)(O)C1)C2=O	200 µM (≈ 64.1 µg/mL)
COC1=CC(=O)c2c(cc3c(c2O)C[C@@H](O)[C@@](C)(O)C3)C1=O [NIGROSPORIN B]	10 µM (≈ 3.04 µg/mL)
COc1cc(OC(C)=O)c2c(c1O)C(=O)c1cc(C)c(O)cc1C2=O	> 200 µM
COc1cc(OC(C)=O)c2c(c1OC(C)=O)C(=O)c1cc(C)c(O)cc1C2=O	> 150 µM
COc1cc(O)c2c(c1OC(C)=O)C(=O)c1cc(C)c(O)cc1C2=O	> 200 µM

tested on: Staphylococcus aureus; assay: Antibacterial activity against Staphylococcus aureus ATCC 27154 after 24 hrs by serial dilution technique; assay type: functional; conditions: ATCC 27154, 24 h

SMILES	MIC
COc1cc(O)c2c(c1O)C(=O)C1=C(C[C@@H](O)[C@@](C)(O)C1)C2=O	3.12 µM (≈ 0.999 µg/mL)
COC1=CC(=O)c2c(cc3c(c2O)C[C@@H](O)[C@@](C)(O)C3)C1=O [NIGROSPORIN B]	1.25 µM (≈ 0.38 µg/mL)
COc1cc(OC(C)=O)c2c(c1O)C(=O)c1cc(C)c(O)cc1C2=O	> 200 µM
COc1cc(OC(C)=O)c2c(c1OC(C)=O)C(=O)c1cc(C)c(O)cc1C2=O	> 150 µM
COc1cc(O)c2c(c1OC(C)=O)C(=O)c1cc(C)c(O)cc1C2=O	100 µM (≈ 34.2 µg/mL)

tested on: Micrococcus; assay: Antibacterial activity against Micrococcus tetragenus ATCC 13623 after 24 hrs by serial dilution technique; assay type: functional; conditions: ATCC 13623, 24 h

SMILES	MIC
COc1cc(O)c2c(c1O)C(=O)C1=C(C[C@@H](O)[C@@](C)(O)C1)C2=O	3.12 µM (≈ 0.999 µg/mL)
COC1=CC(=O)c2c(cc3c(c2O)C[C@@H](O)[C@@](C)(O)C3)C1=O [NIGROSPORIN B]	0.625 µM (≈ 0.19 µg/mL)
COc1cc(OC(C)=O)c2c(c1O)C(=O)c1cc(C)c(O)cc1C2=O	> 200 µM
COc1cc(OC(C)=O)c2c(c1OC(C)=O)C(=O)c1cc(C)c(O)cc1C2=O	9.4 µM (≈ 3.61 µg/mL)
COc1cc(O)c2c(c1OC(C)=O)C(=O)c1cc(C)c(O)cc1C2=O	> 200 µM

tested on: Escherichia coli; assay: Antibacterial activity against Escherichia coli ATCC 25922 after 24 hrs by serial dilution technique; assay type: functional; conditions: ATCC 25922, 24 h

SMILES	MIC
COc1cc(O)c2c(c1O)C(=O)C1=C(C[C@@H](O)[C@@](C)(O)C1)C2=O	1.56 µM (≈ 0.5 µg/mL)
COC1=CC(=O)c2c(cc3c(c2O)C[C@@H](O)[C@@](C)(O)C3)C1=O [NIGROSPORIN B]	1.25 µM (≈ 0.38 µg/mL)
COc1cc(OC(C)=O)c2c(c1O)C(=O)c1cc(C)c(O)cc1C2=O	> 200 µM
COc1cc(OC(C)=O)c2c(c1OC(C)=O)C(=O)c1cc(C)c(O)cc1C2=O	> 150 µM
COc1cc(O)c2c(c1OC(C)=O)C(=O)c1cc(C)c(O)cc1C2=O	> 200 µM

tested on: Vibrio anguillarum; assay: Antibacterial activity against Vibrio anguillarum ATCC 19019 after 24 hrs by serial dilution technique; assay type: functional; conditions: ATCC 19019, 24 h

SMILES	MIC
COc1cc(O)c2c(c1O)C(=O)C1=C(C[C@@H](O)[C@@](C)(O)C1)C2=O	3.12 µM (≈ 0.999 µg/mL)
COC1=CC(=O)c2c(cc3c(c2O)C[C@@H](O)[C@@](C)(O)C3)C1=O [NIGROSPORIN B]	1.25 µM (≈ 0.38 µg/mL)
COc1cc(OC(C)=O)c2c(c1O)C(=O)c1cc(C)c(O)cc1C2=O	> 200 µM
COc1cc(OC(C)=O)c2c(c1OC(C)=O)C(=O)c1cc(C)c(O)cc1C2=O	4.7 µM (≈ 1.81 µg/mL)
COc1cc(O)c2c(c1OC(C)=O)C(=O)c1cc(C)c(O)cc1C2=O	> 200 µM

tested on: Vibrio parahaemolyticus; assay: Antibacterial activity against Vibrio parahaemolyticus ATCC 17802 after 24 hrs by serial dilution technique; assay type: functional; conditions: ATCC 17802, 24 h

SMILES	MIC
COc1cc(O)c2c(c1O)C(=O)C1=C(C[C@@H](O)[C@@](C)(O)C1)C2=O	3.12 µM (≈ 0.999 µg/mL)
COC1=CC(=O)c2c(cc3c(c2O)C[C@@H](O)[C@@](C)(O)C3)C1=O [NIGROSPORIN B]	0.625 µM (≈ 0.19 µg/mL)
COc1cc(OC(C)=O)c2c(c1O)C(=O)c1cc(C)c(O)cc1C2=O	> 200 µM
COc1cc(OC(C)=O)c2c(c1OC(C)=O)C(=O)c1cc(C)c(O)cc1C2=O	75 µM (≈ 28.8 µg/mL)
COc1cc(O)c2c(c1OC(C)=O)C(=O)c1cc(C)c(O)cc1C2=O	> 200 µM

tested on: A549; assay: Cytotoxicity against human A549 cells by MTT assay; assay type: functional, cell-based; conditions: not given
Method in brief: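 A549 human lung cancer cells, MTT read-out, mitomycin as positive control; IC50 reported in μM.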

SMILES	IC50
COC1=CC(=O)c2c(cc3c(c2O)C[C@@H](O)[C@@](C)(O)C3)C1=O [NIGROSPORIN B]	3.32 µM

tested on: Staphylococcus albus; assay: Antibacterial activity against Staphylococcus albus ATCC 8799 after 24 hrs by serial dilution technique; conditions: ATCC 8799, 24 h

SMILES	MIC
COc1cc(O)c2c(c1O)C(=O)C1=C(C[C@@H](O)[C@@](C)(O)C1)C2=O	3.12 µM (≈ 0.999 µg/mL)
COC1=CC(=O)c2c(cc3c(c2O)C[C@@H](O)[C@@](C)(O)C3)C1=O [NIGROSPORIN B]	2.5 µM (≈ 0.761 µg/mL)
COc1cc(OC(C)=O)c2c(c1O)C(=O)c1cc(C)c(O)cc1C2=O	> 200 µM
COc1cc(OC(C)=O)c2c(c1OC(C)=O)C(=O)c1cc(C)c(O)cc1C2=O	> 150 µM
COc1cc(O)c2c(c1OC(C)=O)C(=O)c1cc(C)c(O)cc1C2=O	100 µM (≈ 34.2 µg/mL)
